Data set [1] relates to NCI-H460. The data set can be described thus: Antiproliferative activity against human NCI-H460 cells using 1% DMSO/water compound formulation after 72 hrs by MTT assay. It is filed as functional, cell-based. The note with it: NCI-H460, 72 h. The method, boiled down: (§1)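 MTT anti-proliferation on NSCLC lines. Compounds dissolved in DMSO, diluted with water to 1% DMSO, then into growth medium (max 0.032% DMSO on cells); or dissolved in 10% (w/v) 2-HPβCD in water, then diluted (max 0.008% w/w 2-HPβCD in wells; vehicle controls at 0.008%). IC50 = concentration giving 50% loss of viability versus control cells. Cisplatin dissolved in water with stirring.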
(In general: Tetrazolium assays rely on reduction of a dye to a coloured formazan, in cell work by metabolically active cells.)

For data set [2], the system named is NCI-H460. The data set can be described thus: Antiproliferative activity against human NCI-H460 cells using 10% 2-HPbetaCD compound formulation after 72 hrs by MTT assay. The data set is classed as functional, cell-based. The settings on record: NCI-H460, 72 h. The method, boiled down: as §1
The test system of data set [3] is HCC827. The data set can be described thus: Antiproliferative activity against human HCC827 cells using 1% DMSO/water compound formulation after 72 hrs by MTT assay. It is filed as functional, cell-based. The settings on record: HCC827, 72 h. In short, it runs like this: as §1
A short description of data set [4]: Solubility of the compound in 10% 2-HPbetaCD/water solution. The note with it: buffer. It is filed as physicochemical.
The test system of data set [5] is NCI-H23. The experiment in a line: Growth inhibition of human NCI-H23 cells assessed as cell growth at 10 uM after 24 hrs by SRB assay relative to control. The data set is classed as functional. The note with it: NCI-H23, 24 h, read-out: Activity. In short, it runs like this: (§2)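 NCI DTP one-dose screen: cells plated at density set by doubling rate, incubated overnight, then exposed to compound at 10 μM for 24 hours. Growth percentage from protein density at end versus start of experiment, relative to initial cell number.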
(Sulforhodamine B stains cellular protein and so reports cell mass.)

Data set [6] deals with NCI-H522. The data set can be described thus: Growth inhibition of human NCI-H522 cells assessed as cell growth at 10 uM after 24 hrs by SRB assay relative to control. It is filed as functional. The note with it: NCI-H522, 24 h, read-out: Activity. In short, it runs like this:
as §2

The subject of data set [7] is NCI-H522. The data set can be described thus: Growth inhibition of human NCI-H522 cells after 24 hrs by SRB assay. The settings on record: NCI-H522, 24 h. It is filed as functional.
For data set [8], the species on record is Bos taurus. The data set can be described thus: Binding affinity to calf thymus DNA assessed as increase in viscosity at 10 to 70 uM using 10% 2HPbetaCD/water compound formulation by Ostwald viscometric method.
The species entered for data set [9] is Bos taurus. The data set can be described thus: Inhibition of ethidium bromide binding to calf thymus DNA assessed as at 13.3 uM using 1% DMSO/water compound formulation by spectrofluorometric method.
Data set [10] relates to Mus musculus. The data set can be described thus: Acute toxicity in C57BL/6 mouse assessed as weight loss at 20 mg/kg, ip administered as 20% 2HPbetaCD formulation. The note with it: in vivo. The data set is classed as organism-based. The method, boiled down:
(§3)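 Female/male not stated; C57BL/6 mice received 20 mg/kg IP on day zero in 100 μL of 20% (w/v) 2-HPβCD, then a second 15 mg/kg IP dose on day fourteen. Vehicle controls got 100 μL of 20% 2-HPβCD IP on days 0, 7, 14, 21, 25 and 29. Body weight and behaviour were monitored throughout, with survival plotted Kaplan-Meier.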

Data set [11] relates to Mus musculus. The data set can be described thus: Acute toxicity in C57BL/6 mouse assessed as weight regain at 20 mg/kg, ip administered as 20% 2HPbetaCD formulation measured on day 4 to 14 post dose. The settings on record: in vivo. It is filed as organism-based. The method, boiled down:
as §3

Data set [12] has as its system Mus musculus. The data set can be described thus: Acute toxicity in C57BL/6 mouse assessed as weight loss at 20 mg/kg, ip administered as 20% 2HPbetaCD formulation on day 1 followed by redosing with 15 mg/kg, ip on day 14 relative to control. The data set is classed as organism-based. The settings on record: in vivo. In short, it runs like this:
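C57BL/6 mice given IP 100 μL of 20 mg/kg (based on 20 g mean mass) in 20% w/v 2-HPβCD on day 0, then 15 mg/kg on day 14. Vehicle mice received 2-HPβCD on days 0, 7, 14, 21, 25 and 29. Body weight, behaviour and survival monitored.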

Data set [13] relates to Mus musculus. The data set can be described thus: Acute toxicity in C57BL/6 mouse assessed as lethargic movement at 20 mg/kg, ip administered as 20% 2HPbetaCD formulation on day 1 followed by redosing with 15 mg/kg, ip on day 14 measured on day 15 post first dose. It is filed as organism-based. The note with it: in vivo. The method, boiled down: as §3

Active and inactive are the calls of the source. The calls are words filed in the database; no cut-off is given here.

Turning to `CCc1n(Cc2ccc3ccccc3c2)cc[n+]1Cc1ccc2ccccc2c1.[Br-]`, the IC50 in [1] worked out at 920 nM; in [2], 990 nM; in data set [3], 1150 nM. In data set [4], this compound displayed a solubility of over 4400 µg/mL. For the same compound, the growth at 10 µM in data set [5] was -14.6%; in data set [6] it was -25.4%. This compound also had a concentration for 50% growth inhibition (GI50) in [7] of 303 nM. Moreover, in data set [7], the total growth inhibition concentration (TGI) is 1440 nM. In addition, the CC50 in data set [7] (read-out: LC50 (the source's name)) came out at 1440 nM. For the same compound, the result in data set [8] was inactive. In addition, in [9], the inhibition entry was “inactive”. The Activity result in data set [10] is “Toxic”; in data set [11], “Toxic”; in [12] it was 6%; in [13] it was “Toxic”.

By IC50 is commonly meant the concentration needed to halve the response being measured. Broadly, the solubility is how much of the substance goes into solution per volume. A lower solubility goes with little dissolved substance. One may read the GI50 as the concentration that inhibits growth by half. A word on the TGI: it is the concentration giving total growth inhibition. A higher TGI goes with less potent growth arrest.

These data come from ChEMBL document CHEMBL4002637, “Synthesis, characterization, in vitro SAR and in vivo evaluation of N,N'bisnaphthylmethyl 2-alkyl substituted imidazolium salts against NSCLC” (Bioorg Med Chem Lett, 2017).
